According to ChEMBL document CHEMBL4196202, “Discovery and Structure-Based Optimization of Benzimidazole-Derived Activators of SOS1-Mediated Nucleotide Exchange on RAS” (J Med Chem, 2018):
≈ marks a conversion by molar mass, not a printed value. Calls of active or inactive are those of the source. The rule behind the calls is not given here.

Assays:
[1] = target: T1, Son of sevenless homolog 1 (Homo sapiens, UniProt Q07889); test: Binding affinity to human recombinant N-terminal His6-tagged SOS1 (564 to 1049 residues) expressed in BL21-RIL Escherichia coli by fluorescent probe S3 based fluorescence polarization anisotrophy saturation binding assay
T1 sequence (Q07889 whole entry): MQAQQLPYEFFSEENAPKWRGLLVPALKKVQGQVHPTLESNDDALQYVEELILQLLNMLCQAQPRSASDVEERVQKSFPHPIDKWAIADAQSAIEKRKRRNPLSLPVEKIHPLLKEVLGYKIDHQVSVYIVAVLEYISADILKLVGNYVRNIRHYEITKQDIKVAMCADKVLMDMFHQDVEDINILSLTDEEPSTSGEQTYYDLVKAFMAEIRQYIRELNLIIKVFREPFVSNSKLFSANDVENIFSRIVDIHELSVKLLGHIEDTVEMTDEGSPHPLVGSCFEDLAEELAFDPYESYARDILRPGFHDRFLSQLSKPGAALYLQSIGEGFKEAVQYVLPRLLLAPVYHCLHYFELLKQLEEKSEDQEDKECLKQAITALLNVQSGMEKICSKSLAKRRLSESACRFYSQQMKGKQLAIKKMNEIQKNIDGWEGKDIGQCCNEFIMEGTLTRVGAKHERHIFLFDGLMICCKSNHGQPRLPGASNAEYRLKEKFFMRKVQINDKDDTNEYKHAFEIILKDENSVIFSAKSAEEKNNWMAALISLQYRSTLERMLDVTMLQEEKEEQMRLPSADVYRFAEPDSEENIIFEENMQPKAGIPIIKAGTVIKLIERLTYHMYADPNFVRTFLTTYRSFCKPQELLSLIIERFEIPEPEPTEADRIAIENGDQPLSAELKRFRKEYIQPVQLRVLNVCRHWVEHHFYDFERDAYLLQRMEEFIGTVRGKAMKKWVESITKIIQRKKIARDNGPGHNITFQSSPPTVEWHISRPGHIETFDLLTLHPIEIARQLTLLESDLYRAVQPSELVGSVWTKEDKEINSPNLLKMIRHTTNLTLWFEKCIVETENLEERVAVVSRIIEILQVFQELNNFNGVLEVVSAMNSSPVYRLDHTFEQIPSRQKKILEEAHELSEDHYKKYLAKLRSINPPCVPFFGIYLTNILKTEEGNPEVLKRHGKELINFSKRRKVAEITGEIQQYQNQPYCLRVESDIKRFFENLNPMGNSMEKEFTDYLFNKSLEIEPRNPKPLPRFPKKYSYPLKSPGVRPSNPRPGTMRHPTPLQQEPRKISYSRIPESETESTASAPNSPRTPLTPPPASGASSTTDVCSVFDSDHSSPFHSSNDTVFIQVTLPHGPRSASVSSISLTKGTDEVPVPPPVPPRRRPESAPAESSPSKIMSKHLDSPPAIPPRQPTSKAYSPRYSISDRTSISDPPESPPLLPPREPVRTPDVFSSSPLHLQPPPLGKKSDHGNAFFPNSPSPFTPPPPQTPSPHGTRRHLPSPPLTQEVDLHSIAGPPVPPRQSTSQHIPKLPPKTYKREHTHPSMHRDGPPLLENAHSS
Summary of the method: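 SOS1cat (aa 564–1049) was titrated in a 16-point, 3-fold series from 10 μM top against 50 nM fluorescein probe S3. Buffer was 20 mM Tris-HCl pH 7.5, 50 mM NaCl, 1 mM magnesium chloride. Fluorescence anisotropy was read and Kd reported as mean ± SD of at least three independent experiments.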

[2] = target: T2, Son of sevenless homolog 1 (Homo sapiens) (UniProt Q07889); test: Activation of SOS1 in human NCI-H727 cells expressing KRAS G12V mutant assessed as induction of ERK1/2 T202/Y204 phosphorylation at 1.5 to 100 uM (higher range) incubated for 30 mins by In-cell Western assay; format: cell-based
T2 sequence (whole entry): T1 sequence (Q07889 whole entry)

[3] = target: Son of sevenless homolog 1 (Homo sapiens, UniProt Q07889); test: Activation of SOS1 in human NCI-H727 cells expressing KRAS G12V mutant assessed as induction of ERK1/2 T202/Y204 phosphorylation incubated for 30 mins by In-cell Western assay; format: cell-based
[4] = target: T2, Son of sevenless homolog 1 (Homo sapiens); test: Activation of SOS1 in human HeLa cells expressing wild type KRAS assessed as increase in RAS-GTP levels at 0.3 uM incubated for 10 mins by active RAS pull-down assay; format: cell-based
[5] = target: T1, Son of sevenless homolog 1; test: Activation of SOS1 in human HeLa cells expressing wild type KRAS assessed as induction of ERK1/2 T202/Y204 phosphorylation incubated for 30 mins by In-cell Western assay; format: cell-based
[6] = target: T2, Son of sevenless homolog 1 (Homo sapiens); test: Biphasic activity at of SOS1 in human HeLa cells expressing wild type KRAS assessed as reduction in ERK1/2 T202/Y204 phosphorylation at 1.5 to 100 uM (higher range) incubated for 30 mins by In-cell Western assay; format: cell-based
[7] = target: T2, Son of sevenless homolog 1 (Homo sapiens); test: Activation of SOS1 in human HeLa cells expressing wild type KRAS assessed as induction of ERK1/2 T202/Y204 phosphorylation at 1.5 to 100 uM incubated for 30 mins by In-cell Western assay
[8] = target: T2, Son of sevenless homolog 1 (Homo sapiens); test: Biphasic activity at of SOS1 in human HeLa cells expressing wild type KRAS assessed as induction of ERK1/2 T202/Y204 phosphorylation at 1.5 to 100 uM (lower range) incubated for 30 mins by In-cell Western assay; format: cell-based
[9] = target: T2, Son of sevenless homolog 1 (Homo sapiens); test: Activation of SOS1 in human NCI-H727 cells expressing KRAS G12V mutant assessed as induction of ERK1/2 T202/Y204 phosphorylation at 1.5 to 100 uM (lower range) incubated for 30 mins by In-cell Western assay; format: cell-based
[10] = target: T2, Son of sevenless homolog 1 (Homo sapiens); test: Activation of SOS1 in human HeLa cells expressing wild type KRAS assessed as increase in RAS-GTP levels at 10 to 30 uM incubated for 10 mins by active RAS pull-down assay; format: cell-based
Summary of the method: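 HeLa cells, STR-authenticated and mycoplasma-negative, were passaged at least twice after thaw (25 passages maximum). They were seeded to reach 70% confluency after 24 h, then treated. Active RAS-GTP was captured by RAF1-RBD pull-down and detected by SDS-PAGE and western blot with a pan-RAS antibody and a fluorescent secondary, read on an Odyssey imager. Total RAS and α-tubulin in the input served as loading controls.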

[11] = Aqueous solubility in pH 6.8 buffer at 1 mg/mL by HPLC/DAD-UV assay; format: physicochemical
Summary of the method: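 Solid compound was dispensed at 1 mg/mL into McIlvaine buffer pH 6.8, with a reference dissolved in acetonitrile/water 1:1 (v/v). Dissolved concentration was quantified by HPLC-DAD-UV. Single experiment.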

[12] = target: T2, Son of sevenless homolog 1 (Homo sapiens); test: Activation of SOS1 in human HeLa cells expressing wild type KRAS assessed as increase in RAS-GTP levels at 0.3 to 30 uM incubated for 10 mins by active RAS pull-down assay; format: cell-based
Summary of the method: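 HeLa cells seeded to reach 70% confluency after 24 h, then treated. RAS-GTP was captured by a RAF1-RBD active RAS pull-down kit, resolved by SDS-PAGE, blotted to PVDF and probed with pan-RAS antibody. Total RAS and α-tubulin inputs served as loading controls. Detection was by fluorescent secondary antibody on an Odyssey imager.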

Compound | Kd [1] | Activity [2] | EC50 [3] | Activity [4] | EC50 [5] | Activity [6] | Activity [7] | Activity [8] | Activity [9] | Activity [10] | solubility [11] | Activity [12]
Cc1cc(Cn2c(N3CC4(CNC4)C3)nc3c(N4CCN(C)CC4)cc(Cl)cc32)cc(C)c1F | 0.044 µM | Active | 10 µM | Active | 5.9 µM | Active | Active | Active | Active | Active | > 110 µg/mL | –
Cc1cc(Cn2c(N3CC4(CNC4)C3)nc3c(-c4cncnc4C)cc(Cl)cc32)cc(C)c1F | 0.016 µM | Active | 15.7 µM | – | 11.4 µM | Active | – | Active | Active | – | 3 µg/mL (≈ 6.29 µM) | Active
